# pEC50, pIC50: −log10 of the molar value. Activity calls are given as the source filed them. No cut-off for these calls is given here.
# How the values were obtained:
# [1] = tested on: Aorta; assay: Myorelaxant activity in potassium depolarized Wistar rat aorta rings assessed as relaxation of KCl-induced contraction; assay type: functional, tissue-based
# Summary of the method: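 Thoracic aorta rings (3–4 mm) from adult fed Wistar rats were equilibrated for 60 min, then contracted with 30 mM KCl. Drug was added cumulatively up to maximal relaxation or 300 µM, and isometric tension was recorded. Relaxation was expressed as % of the KCl contraction. EC50 (50% inhibition of the KCl plateau) was derived from dose–response curves. Values are mean ± SEM (n).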
# [2] = Inhibition of glucose-induced insulin secretion in Wistar rat pancreatic beta islets assessed as residual insulin secretion at 10 uM relative to control; assay type: functional
# [3] = tested on: Aorta; assay: Ratio of IC50 for glucose-induced insulin secretion in Wistar rat pancreatic beta islets to EC50 for myorelaxant activity in Wistar rat aorta rings; assay type: functional
# Summary of the method: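 Selectivity ratio: the estimated IC50 for inhibition of 16.7 mM glucose-induced insulin release from incubated islets, divided by the EC50 for relaxing 30 mM KCl-contracted rat aortic rings.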
# [4] = Inhibition of glucose-induced insulin secretion in Wistar rat pancreatic beta islets assessed as residual insulin secretion relative to control; assay type: functional
# Summary of the method: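 Groups of 10 islets from adult fed Wistar rats were preincubated for 30 min at 37 °C in bicarbonate salt medium with 2.8 mM glucose and 0.5% albumin, gassed with O2/CO2. They were then incubated for 90 min in the same medium with 16.7 mM glucose plus drug. Insulin was measured by radioimmunoassay and expressed as % of drug-free 16.7 mM glucose control. Values are mean ± SEM (n).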
# [5] = Inhibition of glucose-induced insulin secretion in Wistar rat pancreatic beta islets assessed as residual insulin secretion at 1 uM relative to control; assay type: functional
# [6] = Activation of KATP channel assessed as increase in rate of [86Rb] fractional outflow in perfused Wistar rat pancreatic beta islets at 10 uM
# Summary of the method: (§1)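 Islets from adult fed Wistar rats, in groups of 100, were loaded for 60 min at 37 °C in medium with 16.7 mM glucose plus either 86Rb (0.15–0.25 mmol/L) or 45Ca (0.02–0.04 mmol/L). They were washed three times and then perifused at 1.0 mL/min. Effluent was collected each minute from min 31 to 90. Outflow was expressed as fractional outflow rate (% of instantaneous islet content per min). Insulin in the effluent was measured by radioimmunoassay against a rat insulin standard.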
# [7] = Activation of KATP channel assessed as increase in rate of [86Rb] fractional outflow in perfused Wistar rat pancreatic beta islets in presence of glibenclamide at 10 uM; summary of the method: as §1
# [8] = Activation of KATP channel assessed as reduction of KCl-induced rise in calcium concentration in Wistar rat pancreatic beta islets at 10 uM by calcium fluorimetry
# Summary of the method: (§2)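 Dispersed rat islet cells were cultured for 72 h on coverslips, then loaded with fura-2 AM (2 µmol/L) for 1 h. Cells were perifused in bicarbonate salt medium with 2.8 mM glucose, gassed with O2/CO2. The rise in [Ca2+]i was evoked by 20 mM glucose or by 50 mM KCl, with NaCl lowered to keep osmolarity constant. Drug was 10 µM. Dual-excitation (340/380 nm, emission 510 nm) ratio F340/F380 was recorded in single cells, on different cell populations.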
# [9] = Activation of KATP channel assessed as reduction of glucose-induced rise in cytosolic calcium concentration in Wistar rat pancreatic beta islets at 10 uM by calcium fluorimetry; summary of the method: as §2
# [10] = Activation of KATP channel assessed as insulin release in perfused Wistar rat pancreatic beta islets at 10 uM; summary of the method: as §1
# [11] = Activation of KATP channel assessed as increase in rate of [45Ca] fractional outflow in perfused Wistar rat pancreatic beta islets at 10 uM; summary of the method: as §1
# [12] = Activation of KATP channel assessed as increase in rate of [45Ca] fractional outflow in perfused Wistar rat pancreatic beta islets at 10 uM in absence of extracellular calcium; summary of the method: as §1
Structure (SMILES),pEC50 [1],Activity [2],other results
COc1ccccc1NC(=S)NC1CC(C)(C)Oc2ccc(F)cc21 (centres undefined),< 5.00,82.9%,
CC(C)NC1=NS(=O)(=O)c2cc(Cl)ccc2N1,4.44,4.9%,Ratio IC50/EC50 [3]: 0.02; pIC50 [4]: 6.14; Activity [5]: 36.2%
Cc1ccccc1NC(=S)NC1CC(C)(C)Oc2ccc(Cl)cc21 (centres undefined),< 4.52,69%,
CC1(C)CC(NC(=S)Nc2ccccc2Cl)c2cc(F)ccc2O1 (centres undefined),4.61,81.3%,
CC1=Nc2ccc(Cl)cc2S(=O)(=O)N1 [DIAZOXIDE],,73.9%,Ratio IC50/EC50 [3]: 1.01; Activity [5]: 87.5%
COc1cccc(NC(=S)NC2CC(C)(C)Oc3ccc(F)cc32)c1 (centres undefined),5.21,52%,
COc1ccc(NC(=S)NC2CC(C)(C)Oc3ccc(Br)cc32)cc1 (centres undefined),< 5.00,53.1%,
Cc1cccc(NC(=S)NC2CC(C)(C)Oc3ccc(F)cc32)c1 (centres undefined),5.14,53.1%,
COc1ccccc1NC(=S)NC1CC(C)(C)Oc2ccc(Br)cc21 (centres undefined),< 5.00,65.1%,
CC1(C)CC(NC(=S)Nc2cccc(Cl)c2)c2cc(Br)ccc2O1 (centres undefined),< 5.00,23%,Ratio IC50/EC50 [3]: <0.25; pIC50 [4]: 5.59; Activity [5]: 74.6%
CC1(C)CC(NC(=S)Nc2ccccc2)c2cc(F)ccc2O1 (centres undefined),5.12,63.2%,
CC1(C)CC(NC(=S)Nc2ccccc2)c2cc(Cl)ccc2O1 (centres undefined),4.95,46.6%,
COc1cccc(NC(=S)NC2CC(C)(C)Oc3ccc(Br)cc32)c1 (centres undefined),< 5.00,36.6%,
COc1ccccc1NC(=S)NC1CC(C)(C)Oc2ccc(Cl)cc21 (centres undefined),5.26,76.8%,
CC(N/C(=N\C#N)Nc1ccncc1)C(C)(C)C (racemic) [PINACIDIL ANHYDROUS],6.46,,pIC50 [4]: < 4.00
CC1(C)Oc2ccc(C#N)cc2C(N2CCCC2=O)C1O (racemic) [CROMAKALIM],6.89,94.4%,Ratio IC50/EC50 [3]: >770; pIC50 [4]: < 4.00; Activity [5]: 95.3%
Cc1ccc(NC(=S)NC2CC(C)(C)Oc3ccc(F)cc32)cc1 (centres undefined),< 4.52,60.2%,

Structure (SMILES),pEC50 [1],Activity [2],other results
CC1(C)CC(NC(=S)Nc2ccccc2)c2cc(Br)ccc2O1 (centres undefined),4.29,32.8%,
COc1ccc(NC(=S)NC2CC(C)(C)Oc3ccc(F)cc32)cc1 (centres undefined),4.67,73.8%,
CC1(C)CC(NC(=S)Nc2cccc(Cl)c2)c2cc(Cl)ccc2O1 (centres undefined),< 5.00,16.2%,Ratio IC50/EC50 [3]: <0.31; pIC50 [4]: 5.51; Activity [5]: 89.5%
CC1(C)CC(NC(=S)Nc2ccccc2Cl)c2cc(Br)ccc2O1 (centres undefined),5.19,57.5%,
COc1cccc(NC(=S)NC2CC(C)(C)Oc3ccc(Cl)cc32)c1 (centres undefined),5.54,34.3%,
Cc1cccc(NC(=S)NC2CC(C)(C)Oc3ccc(Cl)cc32)c1 (centres undefined),3.86,43%,
CC1(C)CC(NC(=S)Nc2ccc(Cl)cc2)c2cc(Br)ccc2O1 (centres undefined),< 5.00,12.2%,Ratio IC50/EC50 [3]: <0.22; pIC50 [4]: 5.65; Activity [6]: Active; Activity [7]: inactive; Activity [5]: 75.7%; Activity [8]: inactive; Activity [9]: Active
Cc1ccc(NC(=S)NC2CC(C)(C)Oc3ccc(Cl)cc32)cc1 (centres undefined),< 4.52,32.8%,
Cc1cccc(NC(=S)NC2CC(C)(C)Oc3ccc(Br)cc32)c1 (centres undefined),< 4.52,37.2%,
CC1(C)CC(NC(=S)Nc2cccc(Cl)c2)c2cc(F)ccc2O1 (centres undefined),< 5.00,18%,Ratio IC50/EC50 [3]: <0.32; pIC50 [4]: 5.49; Activity [5]: 90.2%
CC1(C)CC(NC(=S)Nc2ccccc2Cl)c2cc(Cl)ccc2O1 (centres undefined),5.49,68.2%,
CC1(C)CC(NC(=S)Nc2ccc(Cl)cc2)c2cc(F)ccc2O1 (centres undefined),< 5.00,10.5%,Activity [10]: Active; Ratio IC50/EC50 [3]: <0.23; Activity [11]: Active; pIC50 [4]: 5.64; Activity [6]: Active; Activity [12]: inactive; Activity [7]: inactive; Activity [5]: 77.5%; Activity [8]: inactive; Activity [9]: Active
CC1(C)CC(NC(=S)Nc2ccc(Cl)cc2)c2cc(Cl)ccc2O1 (centres undefined),< 5.00,8.9%,Ratio IC50/EC50 [3]: <0.27; pIC50 [4]: 5.56; Activity [5]: 87.9%
Cc1ccccc1NC(=S)NC1CC(C)(C)Oc2ccc(F)cc21 (centres undefined),4.95,69.8%,
COc1ccc(NC(=S)NC2CC(C)(C)Oc3ccc(Cl)cc32)cc1 (centres undefined),4.90,50.4%,
Cc1ccc(NC(=S)NC2CC(C)(C)Oc3ccc(Br)cc32)cc1 (centres undefined),< 4.52,52.2%,
Cc1ccccc1NC(=S)NC1CC(C)(C)Oc2ccc(Br)cc21 (centres undefined),< 4.52,57%,
